Measurements: ChEMBL document CHEMBL1154112, “Parallel synthesis of potent dopaminergic N-phenyltriazole carboxamides applying a novel click chemistry based phenol linker” (Bioorg Med Chem, 2009)
The source made the active and inactive calls. The calls are words filed in the database; no cut-off is given here.

Tests used:
[1] = molecular target: D(1A) dopamine receptor (Sus scrofa) (UniProt P50130); assay: Displacement of [3H]SCH23390 from pig dopamine D1 receptor
Outline: (§1)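 Porcine striatal membranes were incubated with 0.3 nM [3H]SCH 23390 (Kd 0.95 nM). Protein was measured by Lowry against a BSA standard. Test compounds were screened at 100 nM and 1 nM in triplicate. Ki values were derived by nonlinear regression of competition curves, as means of 2–4 experiments each run in triplicate.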

[2] = species on record: Sus scrofa; assay: Displacement of [3H]prazosin from pig alpha-1 adrenergic receptor; parameters: concentration or dose not given beside the values
Outline: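 Porcine cortical membranes at 55 µg protein per tube, [3H]prazosin as radioligand (Kd 0.06 nM). Ki obtained by non-linear regression of competition curves, means of 2–4 experiments each run in triplicate; screening run at 10 µM, 100 nM and 1 nM test compound in triplicate.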

[3] = molecular target: D(1A) dopamine receptor (Sus scrofa, UniProt P50130); assay: Binding affinity to pig dopamine D1 receptor; outline: as §1
Sequence of D(1A) dopamine receptor (P50130 whole entry): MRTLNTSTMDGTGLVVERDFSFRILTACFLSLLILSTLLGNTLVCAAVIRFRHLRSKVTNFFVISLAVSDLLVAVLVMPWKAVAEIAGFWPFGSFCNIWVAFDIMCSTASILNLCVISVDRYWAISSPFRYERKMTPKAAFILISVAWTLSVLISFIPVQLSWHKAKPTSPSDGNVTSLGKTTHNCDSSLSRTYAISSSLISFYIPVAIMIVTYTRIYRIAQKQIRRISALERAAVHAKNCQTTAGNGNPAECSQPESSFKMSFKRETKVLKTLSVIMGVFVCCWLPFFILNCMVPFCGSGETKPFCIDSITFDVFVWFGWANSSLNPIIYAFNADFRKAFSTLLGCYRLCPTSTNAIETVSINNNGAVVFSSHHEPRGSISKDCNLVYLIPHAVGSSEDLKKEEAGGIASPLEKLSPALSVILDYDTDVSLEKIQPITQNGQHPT

[4] = molecular target: T1, D(2) dopamine receptor (Homo sapiens, UniProt P14416); assay: Binding affinity to human cloned dopamine D2-long expressed in CHO cells; type: cell-based
T1 sequence (P14416 whole entry): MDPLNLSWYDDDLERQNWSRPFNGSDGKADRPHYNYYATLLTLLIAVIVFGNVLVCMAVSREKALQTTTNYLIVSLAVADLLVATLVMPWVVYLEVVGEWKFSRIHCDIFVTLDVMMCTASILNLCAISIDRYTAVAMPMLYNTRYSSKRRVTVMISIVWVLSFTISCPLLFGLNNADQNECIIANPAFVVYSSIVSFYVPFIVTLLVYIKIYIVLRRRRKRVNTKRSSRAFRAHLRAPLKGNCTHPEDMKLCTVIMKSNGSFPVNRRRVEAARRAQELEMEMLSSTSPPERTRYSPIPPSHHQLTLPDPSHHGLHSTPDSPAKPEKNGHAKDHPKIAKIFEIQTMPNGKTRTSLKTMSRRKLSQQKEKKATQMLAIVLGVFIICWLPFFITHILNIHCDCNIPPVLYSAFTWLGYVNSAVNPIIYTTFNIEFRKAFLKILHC
Outline: (§2)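 Competition binding used membranes from CHO cells expressing human D2long, D2short, D3 or D4.4, with 0.5 nM final [3H]spiperone. Screening was run at 100 nM and 1 nM test compound in triplicate. Ki values come from nonlinear regression, as means of 2–4 experiments each run in triplicate.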

[5] = molecular target: T1, D(2) dopamine receptor; assay: Binding affinity to human cloned dopamine D2-short expressed in CHO cells; type: cell-based; outline: as §2
[6] = molecular target: T2, D(3) dopamine receptor (Homo sapiens, UniProt P35462); assay: Binding affinity to human cloned dopamine D3 expressed in CHO cells; type: cell-based
T2 sequence (P35462 whole entry): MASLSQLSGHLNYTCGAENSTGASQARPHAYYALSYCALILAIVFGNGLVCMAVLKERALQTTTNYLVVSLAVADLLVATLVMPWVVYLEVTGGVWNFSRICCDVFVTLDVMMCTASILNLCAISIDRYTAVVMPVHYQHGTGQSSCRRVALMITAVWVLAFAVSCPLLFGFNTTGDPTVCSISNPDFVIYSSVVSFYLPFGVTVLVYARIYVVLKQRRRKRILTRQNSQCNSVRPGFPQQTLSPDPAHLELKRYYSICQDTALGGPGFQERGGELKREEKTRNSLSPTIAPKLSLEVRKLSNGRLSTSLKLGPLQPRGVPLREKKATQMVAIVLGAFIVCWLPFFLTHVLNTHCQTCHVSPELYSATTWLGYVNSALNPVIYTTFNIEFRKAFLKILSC

[7] = molecular target: T3, D(4) dopamine receptor (Homo sapiens, UniProt P21917); assay: Binding affinity to human cloned dopamine D4.4 expressed in CHO cells; type: cell-based
T3 sequence (P21917 whole entry): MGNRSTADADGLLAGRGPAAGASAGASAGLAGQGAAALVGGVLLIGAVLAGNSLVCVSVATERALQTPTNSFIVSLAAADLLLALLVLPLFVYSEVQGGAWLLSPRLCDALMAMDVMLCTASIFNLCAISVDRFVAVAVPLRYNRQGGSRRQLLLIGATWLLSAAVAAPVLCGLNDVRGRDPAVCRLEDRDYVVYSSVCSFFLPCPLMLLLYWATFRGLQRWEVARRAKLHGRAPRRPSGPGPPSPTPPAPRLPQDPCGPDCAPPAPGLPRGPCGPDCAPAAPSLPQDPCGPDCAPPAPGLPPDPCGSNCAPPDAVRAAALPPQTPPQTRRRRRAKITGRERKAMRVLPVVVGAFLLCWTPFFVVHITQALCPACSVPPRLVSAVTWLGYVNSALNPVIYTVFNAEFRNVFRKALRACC

[8] = Binding affinity to pig alpha-1 adrenergic receptor; parameters: species or system Sus scrofa
Outline: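 Alpha1 binding used porcine cortical membranes with [3H]prazosin (KD 0.06 nM). Protein was measured by Lowry against a BSA standard. Ki came from nonlinear regression of competition curves, as the mean of 2–4 experiments each run in triplicate.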

[9] = molecular target: T2, D(3) dopamine receptor; assay: Displacement of [3H]spiperone from human cloned dopamine D3 expressed in CHO cells; type: cell-based; parameters: concentration or dose not given beside the values; outline: as §2
[10] = molecular target: T1, D(2) dopamine receptor; assay: Displacement of [3H]spiperone from human cloned dopamine D2-long expressed in CHO cells; type: cell-based; outline: as §2
[11] = molecular target: T1, D(2) dopamine receptor; assay: Displacement of [3H]spiperone from human cloned dopamine D2-short expressed in CHO cells; type: cell-based; parameters: concentration or dose not given beside the values; outline: as §2
[12] = molecular target: T4, D(4) dopamine receptor (Homo sapiens) (UniProt P21917); assay: Displacement of [3H]spiperone from human cloned dopamine D4.4 expressed in CHO cells; type: cell-based; outline: as §2
T4 sequence (whole entry): T3 sequence (P21917 whole entry)

Sequence of D(1A) dopamine receptor (Sus scrofa) (P50130 whole entry): as the sequence (P50130 whole entry) above

## COc1ccccc1N1CCN(CCNC(=O)c2cn(-c3ccc([N+](=O)[O-])cc3)nn2)CC1
[1]
  Activity: inactive
[2]
  Activity: 80%
[3]
  Ki: 4100 nM
[4]
  Ki: 750 nM
[5]
  Ki: 470 nM
[6]
  Ki: 4.9 nM
[7]
  Ki: 140 nM
[8]
  Ki: 6.5 nM

## O=C(NCCN1CCN(c2cccc(Cl)c2Cl)CC1)c1cn(-c2ccc([N+](=O)[O-])cc2)nn1
[1]
  Activity: inactive
[9]
  Activity: 52%
[2]
  Activity: 47%

## O=C(CCCc1cn(-c2ccc([N+](=O)[O-])cc2)nn1)NCCCCN1CCN(c2ccccc2Cl)CC1
[1]
  Activity: inactive
[9]
  Activity: 51%
[2]
  Activity: 64%

## COc1ccc(-n2cc(C(=O)NCCN3CCN(c4ccccc4OC)CC3)nn2)cc1
[1]
  Activity: inactive
[2]
  Activity: 56%

## COc1ccc(-n2cc(CCCC(=O)NCCCCN3CCN(c4ccccc4Cl)CC3)nn2)cc1
[1]
  Activity: inactive
[9]
  Activity: 38%
[2]
  Activity: 58%

## O=C(NCCCCN1CCN(c2cccc(Cl)c2Cl)CC1)c1cn(-c2ccc([N+](=O)[O-])cc2)nn1
[1]
  Activity: inactive
[10]
  Activity: 33%
[11]
  Activity: 53%
[9]
  Activity: 95%
[2]
  Activity: 48%
[3]
  Ki: 810 nM
[4]
  Ki: 49 nM
[5]
  Ki: 53 nM
[6]
  Ki: 1 nM
[7]
  Ki: 280 nM
[8]
  Ki: 17 nM

## COc1ccccc1N1CCN(CCCCNC(=O)CCCc2cn(-c3ccc([N+](=O)[O-])cc3)nn2)CC1
[1]
  Activity: inactive
[10]
  Activity: 39%
[11]
  Activity: 52%
[9]
  Activity: 51%
[2]
  Activity: 83%

## COc1ccc(-n2cc(CCCC(=O)NCCN3CCN(c4cccc(Cl)c4Cl)CC3)nn2)cc1
[1]
  Activity: inactive
[9]
  Activity: 42%
[12]
  Activity: 41%

## O=C(CCCc1cn(-c2ccc([N+](=O)[O-])cc2)nn1)NCCCCN1CCN(c2cccc(Cl)c2Cl)CC1
[1]
  Activity: inactive
[11]
  Activity: 43%
[9]
  Activity: 76%
[3]
  Ki: 2200 nM
[4]
  Ki: 83 nM
[5]
  Ki: 47 nM
[6]
  Ki: 5.7 nM
[7]
  Ki: 240 nM
[8]
  Ki: 28 nM

## COc1ccc(-n2cc(CCCC(=O)NCCCCN3CCN(c4ccccc4OC)CC3)nn2)cc1
[1]
  Activity: inactive
[11]
  Activity: 33%
[9]
  Activity: 46%
[2]
  Activity: 72%

## COc1ccc(-n2cc(C(=O)NCCCCN3CCN(c4ccccc4OC)CC3)nn2)cc1
[1]
  Activity: inactive
[9]
  Activity: 57%
[2]
  Activity: 64%

## O=C(NCCCCN1CCN(c2ccccc2Cl)CC1)c1cn(-c2ccc([N+](=O)[O-])cc2)nn1
[1]
  Activity: inactive
[9]
  Activity: 61%
[2]
  Activity: 61%

## COc1ccc(-n2cc(C(=O)NCCN3CCN(c4cccc(Cl)c4Cl)CC3)nn2)cc1
[1]
  Activity: inactive
[9]
  Activity: 40%
[2]
  Activity: 39%

## COc1ccccc1N1CCN(CCNC(=O)CCCc2cn(-c3ccc([N+](=O)[O-])cc3)nn2)CC1
[1]
  Activity: inactive
[2]
  Activity: 43%

## COc1ccc(-n2cc(CCCC(=O)NCCCCN3CCN(c4cccc(Cl)c4Cl)CC3)nn2)cc1
[1]
  Activity: inactive
[11]
  Activity: 43%
[9]
  Activity: 71%
[3]
  Ki: 1800 nM
[4]
  Ki: 120 nM
[5]
  Ki: 42 nM
[6]
  Ki: 9.3 nM
[7]
  Ki: 200 nM
[8]
  Ki: 42 nM

## COc1ccc(-n2cc(C(=O)NCCCCN3CCN(c4cccc(Cl)c4Cl)CC3)nn2)cc1
[1]
  Activity: inactive
[9]
  Activity: 76%
[3]
  Ki: 1700 nM
[4]
  Ki: 44 nM
[5]
  Ki: 68 nM
[6]
  Ki: 4.9 nM
[7]
  Ki: 320 nM
[8]
  Ki: 46 nM

## COc1ccc(-n2cc(CCCC(=O)NCCN3CCN(c4ccccc4OC)CC3)nn2)cc1
[1]
  Activity: inactive
[2]
  Activity: 56%

## O=C(CCCc1cn(-c2ccc([N+](=O)[O-])cc2)nn1)NCCN1CCN(c2cccc(Cl)c2Cl)CC1
[1]
  Activity: inactive
[9]
  Activity: 39%
[12]
  Activity: 37%

## COc1ccc(-n2cc(C(=O)NCCCCN3CCN(c4ccccc4Cl)CC3)nn2)cc1
[1]
  Activity: inactive
[9]
  Activity: 58%
[2]
  Activity: 55%

## COc1ccccc1N1CCN(CCCCNC(=O)c2cn(-c3ccc([N+](=O)[O-])cc3)nn2)CC1
[1]
  Activity: inactive
[11]
  Activity: 38%
[9]
  Activity: 58%
[2]
  Activity: 73%
